Experimental data from ChEMBL document CHEMBL1124875, “Brain targeting of anti-HIV nucleosides: synthesis and in vitro and in vivo studies of dihydropyridine derivatives of 3'-azido-2',3'-dideoxyuridine and 3'-azido-3'-deoxythymidine” (J Med Chem, 1990).

Tests used:
in vivo [1] = settings: serum
[2] = Half life in phosphate buffer at pH 7.4; type: ADME
Procedure, shortened: (§1)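 Prodrug added from DMSO standard to an initial 50 or 10 µg/mL in one of four media at 37 °C with shaking: fresh human serum, fresh mouse serum, mouse brain homogenate (1:1 g/mL in physiological phosphate buffer), or phosphate buffer pH 7.4. Sampled 0–10 h. Dihydropyridine, quaternary salt and parent drug were measured by ion-pair HPLC at 260 nm. k is the terminal-phase ln(concentration)–time regression slope, with the associated half-life.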

Homo sapiens = organism: Homo sapiens; test: In vitro degradation rate constant in Human serum; type: ADME
Procedure, shortened: as §1

[3] = Half life in Human serum; type: ADME, organism-based
Procedure, shortened: as §1

[4] = Half life in Mouse serum; type: ADME, organism-based
Procedure, shortened: as §1

[5] = Half life in Mouse brain hom; type: ADME, organism-based; settings: brain homogenate
Procedure, shortened: as §1

Mus musculus [6] = organism: Mus musculus; test: In vitro degradation rate constant Mouse brain hom; type: ADME
Procedure, shortened: as §1

[7] = In vitro degradation rate constant in phosphate buffer at pH 7.4; type: ADME
Procedure, shortened: as §1

Mus musculus [8] = organism: Mus musculus; test: In vitro degradation rate constant in Mouse serum; type: ADME
Procedure, shortened: as §1

in vivo [9] = settings: brain
[10] = In vitro anti-HIV activity was determined in peripheral blood mononuclear cells.; type: functional, Homo sapiens
[11] = (§2) Half life of the compound; type: ADME
[12] = Relative brain exposure of the compound
[13] = serum
[14] = as §2; type: functional

Row | Compound | AUC (in vivo [1]) [ng·h/mL] | half-life [2] [min] | Rate constant (Homo sapiens) [h⁻¹] | half-life [3] [min] | half-life [4] [min] | half-life [5] [min] | Rate constant (Mus musculus [6]) [h⁻¹] | Rate constant [7] [h⁻¹] | Rate constant (Mus musculus [8]) [h⁻¹] | AUC (in vivo [9]) [ng·h/mL] | EC50 ([10]; Homo sapiens) [nM] | EC50 [10] [nM] | T1/2 [11] [h] | AUC [µg·h/mL] | Rel brain exposure [12] | AUC [13] [µg·h/mL] | T1/2 [14] [h] | half-life [11] [min]
1 | C[n+]1cccc(C(=O)OC[C@H]2O[C@@H](n3ccc(=O)[nH]c3=O)C[C@@H]2N=[N+]=[N-])c1.[I-] | 1210 | 52.2 | 0.14 | 297 | 30.6 | 39 | 1.07 | 0.8 | 1.36 | 3910 |  |  |  |  |  |  |  | 
2 | Cc1cn([C@H]2C[C@H](N=[N+]=[N-])[C@@H](COC(=O)C3=CN(C)C=CC3)O2)c(=O)[nH]c1=O | 1270 | 194 | 0.09 | 462 | 84 | 10.8 | 3.89 | 0.21 | 0.49 |  | 1.6 |  |  |  |  |  |  | 
3 | CN1C=CCC(C(=O)OC[C@H]2O[C@@H](n3ccc(=O)[nH]c3=O)C[C@@H]2N=[N+]=[N-])=C1 | 4430 | 128 | 0.16 | 260 | 33.6 | 10.2 | 4.15 | 0.33 | 1.24 |  |  | 1000 |  |  |  |  |  | 
4 | [N-]=[N+]=N[C@H]1C[C@H](n2ccc(=O)[nH]c2=O)O[C@@H]1CO (stereo in doubt; form 2) [NAVURIDINE] | 25800 |  |  |  |  |  |  |  |  |  | 200 |  | 0.84 | 2.09 |  |  |  | 
5 | [N-]=[N+]=N[C@H]1C[C@H](n2ccc(=O)[nH]c2=O)O[C@@H]1CO (stereo in doubt; form 1) [NAVURIDINE] |  |  |  |  |  |  |  |  |  |  |  |  | 4.34 | 11.43 | 5.47 | 25.79 |  | 
6 | Cc1cn([C@H]2C[C@H](N=[N+]=[N-])[C@@H](COC(=O)c3ccc[n+](C)c3)O2)c(=O)[nH]c1=O.[I-] | 600 | 75 | 0.02 | 2080 | 64.8 | 101 | 0.41 | 0.55 | 0.64 | 1290 |  |  |  |  |  |  |  | 
7 | Cc1cn([C@H]2C[C@H](N=[N+]=[N-])[C@@H](CO)O2)c(=O)[nH]c1=O [ZIDOVUDINE] | 26600 |  |  |  |  |  |  |  |  |  | 2 |  |  |  |  | 25.38 | 15.8 | 32.4
